Measured values: publication PMC11564280 (Clinical Drug Investigation, 2024)
“Also recorded” adds a separate entry of the source. Like-named read-outs stand apart in the source and are kept apart here.

Assays:
[1] = Safety and tolerability in healthy Japanese volunteers; format: in vivo, human; details: for Any AE / Any AE leading to discontinuation / Any SAE / Any possibly related AE / Death / Maculopapular rash: Japanese
Outline: (§1)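 Safety assessed at every visit in all randomized participants given ≥1 dose of drug or placebo (oral suspension once daily for 10 days, 3:1 randomization). Covered AE and SAE incidence and severity, vital signs, ECGs, laboratory tests and skin rash. Participants resided on site from day −1 to day 12, with visits on days 14, 16, 20 and 24. Rash graded by CTCAE; relatedness judged by the investigator.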

[2] = Safety and tolerability in healthy Chinese volunteers; format: in vivo, human; details: 5 mg once daily for 10 days, n = 6
Outline: as §1

[3] = format: in vivo, human; details: for Ae(0–last), cumulative amount excreted in urine / fe(0–last), fraction of dose excreted unchanged in urine: day 10; for Vd/F / half-life / CL renal: human, po; for Vd/F / half-life: plasma; for Ae(0–last), cumulative amount excreted in urine / fe(0–last), fraction of dose excreted unchanged in urine / CL renal: urine
Outline: (§2)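 Healthy males aged 18–50 y, randomized 3:1 to active or placebo (single-blind). Oral suspension given once daily each morning after a ≥10 h fast for 10 days: Japanese cohorts 2.5, 5 or 10 mg, Chinese cohort 5 mg. K2EDTA blood drawn pre-dose and 0.25–12 h post-dose on days 1 and 10, plus 24–336 h. Urine pooled 0–3, 3–6, 6–9, 9–12 and 12–24 h on day 10. Plasma spun 1500g, 4 °C, 10 min; samples stored at −50 to −90 °C.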

[4] = format: in vivo, human
Outline: as §2

[5] = Stability of frozen plasma and urine pharmacokinetic samples; set-up: species or system human; details: stored frozen at − 50 to − 90 °C
[6] = cited from earlier work; for mean CL/F on the last study day: mainly white and Black/African American participants
[7] = Safety and tolerability, Japanese and Chinese participants together; format: in vivo, human
Outline: as §1

[8] = Pharmacokinetics, Japanese and Chinese participants together or compared; format: in vivo, human
Outline: as §2

[9] = human plasma; cited from earlier work
[10] = SAD study 5–405 mg; cited from earlier work
[11] = 2.5 mg once daily for 10 days, n = 6
[12] = 5 mg once daily for 10 days, n = 6
[13] = 10 mg once daily for 10 days, n = 6
[14] = total mitiperstat 2.5, 5 or 10 mg, n = 18
[15] = Japanese, 2.5 mg oral once daily, n = 6
[16] = Japanese, 5 mg oral once daily, n = 5
[17] = Japanese, 10 mg oral once daily, n = 3
[18] = Chinese, 5 mg oral once daily, day 10, n = 5, urine

SMILES: C[C@@H](N)c1cc(Cl)ccc1Cn1c(=S)[nH]c(=O)c2[nH]ccc21 [Mitiperstat]
- Any AE [1, 11]: 1 (16.7) n (%)
- Any AE leading to discontinuation [1, 11]: 0 (0.0) n (%)
- Any SAE [1, 11]: 0 (0.0) n (%)
- Any possibly related AE [1, 11]: 0 (0.0) n (%)
- Death [1, 11]: 0 (0.0) n (%)
- Maculopapular rash [1, 11]: 0 (0.0) n (%)
- Any AE [1, 12]: 2 (33.3) n (%)
- Any AE leading to discontinuation [1, 12]: 1 (16.7) n (%)
- Any SAE [1, 12]: 0 (0.0) n (%)
- Any possibly related AE [1, 12]: 1 (16.7) n (%)
- Death [1, 12]: 0 (0.0) n (%)
- Maculopapular rash [1, 12]: 1 (16.7) n (%)
- Any AE [1, 13]: 4 (66.7) n (%)
- Any AE leading to discontinuation [1, 13]: 3 (50.0) n (%)
- Any SAE [1, 13]: 0 (0.0) n (%)
- Any possibly related AE [1, 13]: 3 (50.0) n (%)
- Death [1, 13]: 0 (0.0) n (%)
- Maculopapular rash [1, 13]: 3 (50.0) n (%)
- Any AE [1, 14]: 7 (38.9) n (%)
- Any AE leading to discontinuation [1, 14]: 4 (22.2) n (%)
- Any SAE [1, 14]: 0 (0.0) n (%)
- Any possibly related AE [1, 14]: 4 (22.2) n (%)
- Death [1, 14]: 0 (0.0) n (%)
- Maculopapular rash [1, 14]: 4 (22.2) n (%)
- day of rash occurrence ([1]; Participant receiving 5 mg): 4 days
- Any AE [2]: 2 (33.3) n (%)
- Any AE leading to discontinuation [2]: 1 (16.7) n (%)
- Any SAE [2]: 0 (0.0) n (%)
- Any possibly related AE [2]: 2 (33.3) n (%)
- Death [2]: 0 (0.0) n (%)
- Maculopapular rash [2]: 1 (16.7) n (%)
- Ae(0–last), cumulative amount excreted in urine [3, 15]: 1.20 (0.29) mg
- fe(0–last), fraction of dose excreted unchanged in urine [3, 15]: 47.94 (11.55) %
- Ae(0–last), cumulative amount excreted in urine [3, 16]: 2.56 (0.72) mg
- fe(0–last), fraction of dose excreted unchanged in urine [3, 16]: 51.14 (14.31) %
- Ae(0–last), cumulative amount excreted in urine [3, 17]: 6.29 (1.77) mg
- fe(0–last), fraction of dose excreted unchanged in urine [3, 17]: 62.94 (17.71) %
- dose proportionality of exposure (AUC, Ctrough and Cmax) ([3]; Japanese, 2.5–10 mg range): dose proportional; also recorded: increased proportionally with dose
- Vd/F ([3]; 2.5 mg): 2300 L
- half-life ([3]; 2.5 mg): 50.2 h
- Vd/F ([3]; 5 mg): 2170 L
- half-life ([3]; 5 mg): 57.8 h
- Vd/F ([3]; 10 mg): 2250 L
- half-life ([3]; 10 mg): 56.4 h
- CL renal ([3]; 2.5 mg): 248 mL/min
- CL renal ([3]; 5 mg): 215 mL/min
- CL renal ([3]; 10 mg): 282 mL/min
- Ae(0–last), cumulative amount excreted in urine [4, 18]: 2.48 (0.53) mg
- fe(0–last), fraction of dose excreted unchanged in urine [4, 18]: 49.59 (10.62) %
- Vd/F ([4]; human, plasma, po, 5 mg): 1960 L
- half-life ([4]; human, plasma, po, 5 mg): 55.4 h
- CL renal ([4]; human, urine, po, 5 mg): 200 mL/min
- known stability period of study samples ([5]; plasma): 438 days
- known stability period of study samples ([5]; urine): 439 days
- dose proportionality of AUC and Cmax ([6]; MAD study 5–45 mg, last day of dosing): approximately proportional to dose
- time to Cmax ([6]; healthy participants): approximately 1 h
- mean CL/F on the last study day ([6]; 5 mg): 22.8 L/h
- mean CL/F on the last study day ([6]; 10 mg): 20.6 L/h
- laboratory results, vital signs or electrocardiograms ([7]; Japanese and Chinese, 2.5–10 mg once daily for 10 days): No clinically significant trends or shifts from baseline
- time to resolution of rash ([7]; all cases of rash): ≤ 1 month
- day of rash occurrence ([7]; the other four participants who experienced rash): 9 days
- adverse events of rash of moderate intensity (maculopapular rash, CTCAE grade 2) ([7]; three Japanese 10 mg, one Chinese 5 mg): Four
- mean CL/F on the last study day ([8]; Japanese and Chinese cohorts receiving 5 mg): 25.3 L/h
- time to steady state ([8]; Japanese and Chinese, once-daily oral dosing): ≤ 10 days
- time to steady state by visual interpretation ([8]; Japanese and Chinese, trough concentrations): approximately 7 days
- renal clearance as share of apparent total clearance ([8]; both Japanese and Chinese participants): approximately 50%
- median time to Cmax ([8]; day 10, Japanese and Chinese, range of group medians): 1.02 to 2.00 h
- half-life ([8]; human, plasma, po): 50.2 to 57.8 h
- share of drug-related exposure in plasma [9]: approximately 7%
- dose proportionality of exposure (average AUC) [10]: increased proportionally with mitiperstat dose
